# What was measured:
# [1] = Aqueous stability of the compound at pH 7.4 measured after 60 mins by spectrophotometric analysis; assay type: physicochemical; conditions: buffer, pH 7.4, 1 h
# In short: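 Followed by spectrophotometry as changes in the compound absorption spectrum over time in 50 mM Tris-HCl pH 7.4, 0.5 mM EDTA, read after 60 min in 96-well microplate format. Compounds with low absorbance were not evaluated.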
# [2] = target: UDP-N-acetylglucosamine 1-carboxyvinyltransferase (Escherichia coli K-12) (UniProt P0A749); assay: Inhibition of recombinant Escherichia coli MurA assessed as residual activity at 500 uM using UDP-N-acetylglucosamine as substrate preincubated for 30 mins followed by substrate addition and measured by malachite green based colorimetric assay relative to control
# In short: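 E. coli MurA at 500–625 μM with 30 min preincubation before substrate addition. Malachite green colorimetric read-out. Activity threshold was <50% residual activity.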
# [3] = target: Replicase polyprotein 1ab (Severe acute respiratory syndrome coronavirus 2) (UniProt P0DTD1); assay: Inhibition of recombinant SARS-CoV-2 3CLpro expressed in Escherichia coli NiCo21(DE3) assessed as residual activity at 500 uM using DABCYL-KTSAVLQSGFRKME-EDANS as substrate preincubated for 30 mins followed by substrate addition and measured by FRET assay relative to control
# In short: (§1)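 Kinetic fluorescence read-out of cleavage of a FRET substrate carrying a DABCYL–EDANS pair. Compounds were tested at 500–625 μM, and <50% residual activity was taken as the activity threshold. To exclude false positives, absorbance at the excitation and emission wavelengths and autofluorescence of the compounds were measured.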
# [4] = Redox activity of compound assessed as redox index at 100 uM in presence of 1 mM DTT measured by HRP-PR assay; assay type: physicochemical
# In short: (§2)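 H2O2 from redox cycling, with or without DTT, detected with horseradish peroxidase-phenol red (HRP-PR).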
# [5] = target: UDP-N-acetylglucosamine 1-carboxyvinyltransferase (Escherichia coli K-12) (UniProt P0A749); assay: Inhibition of recombinant Escherichia coli MurA assessed as residual activity at 500 uM using UDP-N-acetylglucosamine as substrate and measured by malachite green based colorimetric assay relative to control
# In short: (§3)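 Screened at 500–625 μM with malachite green colorimetric read-out. Activity threshold was <50% residual activity.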
# [6] = Redox activity of compound assessed as redox index at 100 uM measured by H2DCFDA assay; assay type: physicochemical
# In short: (§4)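 Reactive oxygen species, with or without the reducing agent TCEP, detected with the fluorescent probe H2DCFDA. Compound spectral interference (autofluorescence) checked under the assay conditions.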
# [7] = target: Replicase polyprotein 1ab (Severe acute respiratory syndrome coronavirus 2) (UniProt P0DTD1); assay: Inhibition of recombinant SARS-CoV-2 3CLpro expressed in Escherichia coli NiCo21(DE3) assessed as residual activity at 500 uM using DABCYL-KTSAVLQSGFRKME-EDANS as substrate preincubated for 30 mins in presence of 1mM DTT followed by substrate addition and measured by FRET assay relative to control; in short: as §1
# [8] = Redox activity of compound assessed as redox index at 1 uM measured by resazurin assay; assay type: physicochemical
# In short: (§5)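 Free radicals formed by redox cycling with DTT detected with resazurin by fluorimetric read-out. Spectral interference checked.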
# [9] = target: UDP-N-acetylglucosamine 1-carboxyvinyltransferase (Escherichia coli K-12) (UniProt P0A749); assay: Inhibition of recombinant Escherichia coli MurA assessed as residual activity at 500 uM using UDP-N-acetylglucosamine as substrate preincubated for 30 mins in presence of 1 mM DTT followed by substrate addition and measured by malachite green based colorimetric assay relative to control
# [10] = Thiol reactivity of compound measured by TNB2- assay; assay type: physicochemical
# In short: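 Reactivity toward the thiol surrogate TNB2– in a nonproteinaceous setting without TCEP. Reversibility tested by adding TCEP and checking that absorbance was restored.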
# [11] = Redox activity of compound assessed as redox index at 10 uM measured by resazurin assay; assay type: physicochemical; in short: as §5
# [12] = Redox activity of compound assessed as redox index at 100 uM in presence of 100 uM TCEP measured by H2DCFDA assay; assay type: physicochemical; in short: as §4
# [13] = Redox activity of compound assessed as redox index at 100 uM measured by HRP-PR assay; assay type: physicochemical; in short: as §2
# [14] = system: Mycobacterium tuberculosis; assay: Inhibition of Mycobacterium tuberculosis MetAP1a assessed as residual activity at 625 uM using L-methionine 7-amido-4-methylcoumarin as fluorogenic substrate and measured by fluorescence based assay
# In short: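 Kinetic fluorescence assay in which the enzyme hydrolyses L-methionine 7-amido-4-methylcoumarin to fluorescent 7-amino-4-methylcoumarin. Compounds were tested at 500–625 μM, and activity was called at <50% residual activity. Spectral interference was checked by measuring absorbance at the excitation and emission wavelengths and compound autofluorescence.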
# [15] = target: D-alanine--D-alanine ligase B (Escherichia coli K-12) (UniProt P07862); assay: Inhibition of recombinant Escherichia coli DdlB assessed as residual activity at 500 uM using D-alanine as substrate incubated for 20 mins and measured by malachite green based colorimetric assay relative to control; in short: as §3
# [16] = Thiol reactivity of compound at 100 uM measured by DTNB assay; assay type: physicochemical
# Chain of UDP-N-acetylglucosamine 1-carboxyvinyltransferase (Escherichia coli K-12) (P0A749 whole entry): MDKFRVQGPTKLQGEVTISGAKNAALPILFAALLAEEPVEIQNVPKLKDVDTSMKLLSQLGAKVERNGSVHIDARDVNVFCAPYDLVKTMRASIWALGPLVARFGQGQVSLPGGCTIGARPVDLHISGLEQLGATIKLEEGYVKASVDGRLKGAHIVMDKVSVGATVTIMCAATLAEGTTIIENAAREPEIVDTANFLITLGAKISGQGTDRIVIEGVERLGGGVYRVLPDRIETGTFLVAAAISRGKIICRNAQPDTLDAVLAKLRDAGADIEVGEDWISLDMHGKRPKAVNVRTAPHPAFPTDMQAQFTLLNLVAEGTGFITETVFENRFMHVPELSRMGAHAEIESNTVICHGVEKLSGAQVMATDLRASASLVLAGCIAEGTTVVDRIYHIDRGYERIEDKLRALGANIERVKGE
SMILES,Stability [1],Activity [2] [%],Activity [3] [%],Activity_index [4],Activity [5] [%],Activity_index [6],Activity [7] [%],Activity_index [8],Activity [9] [%],Activity [10],Activity_index [11],Activity_index [12],Activity_index [13],Activity [14] [%],Activity [15] [%],Activity [16]
O=S(=O)(Cc1ccccc1)Nc1nccs1,Stable,0,20,1,0,22.2,82.8,1,94,Active,2,10.2,0.8,45.2,93,–
CCOC(=O)c1csc(N)n1,Stable,9,18.9,1,18.6,1.1,76.3,0.9,105,Active,1,0.7,0.8,93.7,89,–
Cc1cnc(N)s1,Stable,85.2,88,1,95.2,1.3,79.8,1,94.6,Active,0.9,1.3,1,118,92,–
N#Cc1cnc(Br)s1,Stable,94.3,101,1,96,1,75.5,0.9,100,Active,1,0.8,1,128,94,–
N#Cc1cnc(N)s1,Stable,6.1,1.1,1,18.9,1,74.1,0.9,102,Active,1.2,0.8,1,90.8,91,–
O=C(O)C(=O)Nc1ncc(Br)s1,Stable,1.2,62.2,1,11.3,1,82.8,0.9,112,Active,0.9,1.2,1,28.9,94,–
O=C(O)c1csc(Nc2cccc3ncccc23)n1,Stable,0,42.7,1,1.4,1.3,41.2,1,80.9,Active,2.4,1.6,1,36.8,82,–
N#Cc1cnc(NC(=O)C(=O)O)s1,Stable,90.6,104,1,112,0.9,97.6,0.9,114,Active,0.9,0.7,1,150,105,–
O=C(O)c1csc(-c2ccc(F)cc2)n1,Stable,12.8,82.6,1,58.7,1.1,88.1,0.9,90,Active,0.9,0.8,0.8,141,94,–
Cc1nc(CCl)cs1,–,48.4,96.8,1,89.6,1,90.9,0.9,112,Active,0.9,0.8,1,124,100,Active
Nc1ncc(Br)s1,Stable,9,42.5,1,21.1,1.6,79.4,0.9,100,Active,1.1,1.5,1,156,91,–
CC(C)(C)c1csc(N)n1,–,3.5,13,1,5.7,1.1,79.1,1.1,106,Active,0.9,0.5,1,128,94,–
NCCc1cn(Cc2cscn2)nn1,–,0,87.2,1,28.1,1.2,87.4,1,110,Active,0.9,1.5,0.9,94,82,–
CCOC(=O)c1sc(Br)nc1C,Unstable,9.1,91.6,1,19.5,1.3,85.8,0.9,103,Active,0.9,1.3,1,115,93,–
COC(=O)CC(=O)Nc1ncc(C#N)s1,Stable,5.8,-4.7,1,29.7,0.9,86.3,0.9,112,Active,1,1,1,92.6,88,–

# — ChEMBL document CHEMBL5104216, “Fragment-Sized Thiazoles in Fragment-Based Drug Discovery Campaigns: Friend or Foe?” (ACS Med Chem Lett, 2022)
